Test results: publication PMC9975087 (Cell, 2023)

How the values were obtained:
Acb2 [1] = biological target: T1, Acb2 (Pseudomonas phage PaMx33, UniProt A0A1C8HPQ3); experiment: Isothermal titration calorimetry; type: binding
Acb2 Y11A = Acb2 Y11A (Pseudomonas phage PaMx33, UniProt A0A1C8HPQ3, Y11A); experiment: ITC / native PAGE binding of 3’,3’-cGAMP to Acb2 Y11A mutant; settings: ITC and native PAGE
Acb2 K26A = Acb2 K26A (Pseudomonas phage PaMx33, UniProt A0A1C8HPQ3, K26A); experiment: ITC / native PAGE binding of 3’,3’-cGAMP to Acb2 K26A mutant; settings: ITC and native PAGE
Acb2 K26A, sequence (A0A1C8HPQ3 whole entry K26A): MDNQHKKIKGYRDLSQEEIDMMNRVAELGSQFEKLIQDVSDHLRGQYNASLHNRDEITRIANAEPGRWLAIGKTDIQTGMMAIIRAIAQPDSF

Acb2 [2] = biological target: T1, Acb2; experiment: Native-PAGE assay of Acb2 with cyclic dinucleotides; type: binding; settings: Acb2 14.3 μM, cyclic dinucleotide 1.8-7.2 μM
Method in brief: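 Purified Acb2 (14.3 μM) preincubated 10 min at 18°C with cyclic dinucleotide at 1.8, 3.6 or 7.2 μM. Mixtures resolved on 5% native polyacrylamide gels and stained with Coomassie blue.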

CapV [3] = biological target: CapV (Pseudomonas aeruginosa, UniProt P0DX85); experiment: Fluorogenic biochemical assay for CapV phospholipase activity; parameters: species or system P. aeruginosa BWHPSA011 (Pa011); settings: 3’,3’-cGAMP 0.025-0.8 μM, other cyclic dinucleotides 0.8 μM
Acb2 [4] = biological target: T1, Acb2; experiment: HPLC assay of cyclic dinucleotide sequestering by Acb2; type: binding; settings: 40 μM Acb2 pre-incubated with 4 μM cyclic dinucleotide
[5] = system: Acb2 homolog from E. coli phage T4 (gene vs.4); settings: cited from earlier work
crystal structure = biological target: the molecule itself; experiment: crystal structure
Pa011 CBASS immunity = experiment: Plaque assays with PaMx41 phage on Pa011 WT; type: cell-based, Pseudomonas aeruginosa; settings: variant overexpressed in Pa011 WT, in the presence of CBASS
Method in brief: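 gp24 variants expressed episomally from arabinose-inducible, gentamicin-selected pHERD30T in Pa011 WT and ΔCBASS. Overnight culture (150 μl) mixed with top agar on LB agar. Phage lysate 10-fold serially diluted and spotted (2 μl) onto the solidified top agar; plates incubated at 37°C and titre read from plaques.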

CapV [6] = biological target: T2, CapV (Pseudomonas aeruginosa, UniProt P0DX85); experiment: Fluorogenic biochemical assay for CapV phospholipase activity; parameters: species or system P. aeruginosa BWHPSA011 (Pa011); settings: Acb2 or mutant 32 μM preincubated with 0.8 μM 3’,3’-cGAMP for 10 minutes
T2 sequence (P0DX85 whole entry, looked up): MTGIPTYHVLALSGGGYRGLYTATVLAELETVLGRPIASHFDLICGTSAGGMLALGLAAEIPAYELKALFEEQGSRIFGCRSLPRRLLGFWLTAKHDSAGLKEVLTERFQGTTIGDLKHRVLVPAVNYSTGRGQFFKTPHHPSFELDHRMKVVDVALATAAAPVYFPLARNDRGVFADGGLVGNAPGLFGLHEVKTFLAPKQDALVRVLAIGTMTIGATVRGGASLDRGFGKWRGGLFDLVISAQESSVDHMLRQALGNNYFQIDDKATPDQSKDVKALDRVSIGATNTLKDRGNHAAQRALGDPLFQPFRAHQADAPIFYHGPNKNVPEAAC

CapV [7] = biological target: T2, CapV; experiment: Gel filtration assay of Acb2 with CapV; type: binding, P. aeruginosa BWHPSA011 (Pa011); settings: molar ratio 5:1
Method in brief: (§1)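 Acb2 (E. coli BL21(DE3), 0.2 mM IPTG at OD600 0.8, 18°C 12 h; Ni-NTA, tag removed with Ulp1, Superdex-200) incubated with His-tagged partner protein at 5:1 molar ratio overnight on ice. Gel filtration was on Superdex-200 increase 10/300 GL in 10 mM Tris–HCl pH 8.0, 200 mM NaCl, 5 mM DTT at 0.5 mL/min. Fractions were analysed by SDS-PAGE with Coomassie staining.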

CdnA = biological target: T3, CdnA (Pseudomonas aeruginosa, UniProt P0DX86); experiment: Gel filtration assay of Acb2 with CdnA; type: binding, P. aeruginosa BWHPSA011 (Pa011); settings: molar ratio 5:1
T3 sequence (P0DX86 1-380): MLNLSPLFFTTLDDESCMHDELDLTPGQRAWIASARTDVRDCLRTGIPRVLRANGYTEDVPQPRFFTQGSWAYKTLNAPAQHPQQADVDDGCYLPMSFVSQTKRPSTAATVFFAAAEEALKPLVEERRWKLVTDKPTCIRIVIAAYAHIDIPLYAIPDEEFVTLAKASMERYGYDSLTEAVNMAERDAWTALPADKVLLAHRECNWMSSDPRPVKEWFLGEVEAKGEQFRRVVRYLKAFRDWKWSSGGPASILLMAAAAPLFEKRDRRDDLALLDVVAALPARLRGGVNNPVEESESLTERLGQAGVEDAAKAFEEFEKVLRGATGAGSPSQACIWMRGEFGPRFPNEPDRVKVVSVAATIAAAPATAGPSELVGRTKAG
Method in brief: as §1

Cap2 = biological target: T4, Cap2 (Pseudomonas aeruginosa, UniProt P0DX87); experiment: Gel filtration assay of Acb2 with Cap2; type: binding, P. aeruginosa BWHPSA011 (Pa011); settings: molar ratio 5:1
T4 sequence (P0DX87 1-543): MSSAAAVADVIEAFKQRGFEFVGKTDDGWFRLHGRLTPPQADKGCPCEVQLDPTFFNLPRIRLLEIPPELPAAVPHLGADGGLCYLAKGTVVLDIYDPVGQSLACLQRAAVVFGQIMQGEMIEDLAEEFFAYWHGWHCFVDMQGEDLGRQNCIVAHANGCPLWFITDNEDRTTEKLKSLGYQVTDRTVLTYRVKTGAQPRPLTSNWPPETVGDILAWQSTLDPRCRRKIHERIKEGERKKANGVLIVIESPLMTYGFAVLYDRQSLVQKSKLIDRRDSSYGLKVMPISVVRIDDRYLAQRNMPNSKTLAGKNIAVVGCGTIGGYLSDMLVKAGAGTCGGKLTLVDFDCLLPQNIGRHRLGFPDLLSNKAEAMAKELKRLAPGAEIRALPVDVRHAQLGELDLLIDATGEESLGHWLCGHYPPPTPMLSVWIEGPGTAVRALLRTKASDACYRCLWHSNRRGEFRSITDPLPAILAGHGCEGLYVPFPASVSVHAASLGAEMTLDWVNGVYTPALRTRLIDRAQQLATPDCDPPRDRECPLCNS
Method in brief: as §1

CdnA-Cap2 complex = biological target: T5, CdnA-Cap2 complex (Pseudomonas aeruginosa, UniProt P0DX86+P0DX87, C105A/C479A); experiment: Gel filtration assay of Acb2 with CdnA-Cap2 complex; type: binding, P. aeruginosa BWHPSA011 (Pa011); settings: molar ratio 5:1
T5 sequence (P0DX86 1-380): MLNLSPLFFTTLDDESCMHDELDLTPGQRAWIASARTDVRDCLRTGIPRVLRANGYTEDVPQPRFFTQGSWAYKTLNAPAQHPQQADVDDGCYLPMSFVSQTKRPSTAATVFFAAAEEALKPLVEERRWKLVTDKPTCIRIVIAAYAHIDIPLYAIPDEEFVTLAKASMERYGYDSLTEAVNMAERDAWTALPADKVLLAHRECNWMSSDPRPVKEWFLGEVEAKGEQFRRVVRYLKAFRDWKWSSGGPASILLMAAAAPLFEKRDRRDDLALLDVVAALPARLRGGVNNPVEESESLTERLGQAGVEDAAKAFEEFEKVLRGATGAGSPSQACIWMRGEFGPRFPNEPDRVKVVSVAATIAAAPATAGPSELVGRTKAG
T5 sequence (P0DX87 1-543 C105A/C479A): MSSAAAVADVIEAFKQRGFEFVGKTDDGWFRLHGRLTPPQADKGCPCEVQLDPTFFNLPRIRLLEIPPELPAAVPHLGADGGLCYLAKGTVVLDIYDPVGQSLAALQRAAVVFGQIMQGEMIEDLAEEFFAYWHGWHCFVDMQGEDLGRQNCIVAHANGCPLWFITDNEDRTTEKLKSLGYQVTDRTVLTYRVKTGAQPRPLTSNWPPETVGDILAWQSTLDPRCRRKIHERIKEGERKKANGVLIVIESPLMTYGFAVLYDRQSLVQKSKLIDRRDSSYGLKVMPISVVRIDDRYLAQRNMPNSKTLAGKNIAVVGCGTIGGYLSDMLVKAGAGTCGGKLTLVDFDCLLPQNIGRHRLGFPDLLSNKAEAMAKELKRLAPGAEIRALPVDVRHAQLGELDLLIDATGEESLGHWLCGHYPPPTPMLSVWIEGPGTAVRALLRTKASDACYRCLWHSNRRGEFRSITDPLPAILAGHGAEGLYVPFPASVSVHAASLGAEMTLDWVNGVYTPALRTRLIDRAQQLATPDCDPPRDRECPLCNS
Method in brief: as §1

[8] = system: 3’,3’-cGAMP levels in phage-infected Pa011 cells; experiment: Intracellular 3’,3’-cGAMP measurements by ELISA in phage-infected Pa011 cells; type: cell-based, Pseudomonas aeruginosa; settings: overexpression in phage-infected Pa011 WT cells

Acb2 Y11A, sequence (A0A1C8HPQ3 whole entry Y11A): as the sequence (A0A1C8HPQ3 whole entry K26A) above, with Y11A, A26K counted along it

## Nc1ncnc2c1ncn2[C@@H]1O[C@@H]2COP(=O)(O)O[C@H]3[C@@H](O)[C@H](n4ccc(=O)[nH]c4=O)O[C@@H]3COP(=O)(O)O[C@H]2[C@H]1O [3’,3’-c-UMP-AMP]
Acb2 [1]
  Kd: ~97 nM

## Nc1nc2c(ncn2[C@@H]2O[C@@H]3COP(=O)(O)O[C@H]4[C@@H](O)[C@H](n5ccc(=O)[nH]c5=O)O[C@@H]4COP(=O)(O)O[C@H]3[C@H]2O)c(=O)[nH]1 [3’,3’-c-UMP-GMP]
Acb2 [1]
  Kd: ~524 nM

## O=c1ccn([C@@H]2O[C@@H]3COP(=O)(O)O[C@H]4[C@@H](O)[C@H](n5ccc(=O)[nH]c5=O)O[C@@H]4COP(=O)(O)O[C@H]3[C@H]2O)c(=O)[nH]1 [3’,3’-c-di-UMP]
Acb2 [1]
  Kd: ~99 nM

## Nc1nc2c(ncn2[C@@H]2O[C@@H]3COP(=O)(O)O[C@H]4[C@@H](O)[C@H](n5cnc6c(N)ncnc65)O[C@@H]4COP(=O)(O)O[C@H]3[C@H]2O)c(=O)[nH]1 [3’,3’-cGAMP]
Acb2 [1]
  Kd: ~87 nM
Acb2 Y11A
  binding of 3’,3’-cGAMP to Acb2 Y11A in vitro: abolished
Acb2 K26A
  binding of 3’,3’-cGAMP to Acb2 K26A in vitro: abolished
Acb2 [2]
  shift of purified Acb2 protein in native gel: significant shift
CapV [3]
  activation of CapV phospholipase activity: activated
Acb2 [4]
  sequestering of cyclic dinucleotide by Acb2 (HPLC): depletes detectable
[5]
  Kd: ~30 nM

## Nc1ncnc2c1ncn2[C@@H]1O[C@@H]2COP(=O)(O)O[C@H]3[C@@H](O)[C@H](n4cnc5c(N)ncnc54)O[C@@H]3COP(=O)(O)O[C@H]2[C@H]1O [c-di-AMP]
Acb2 [1]
  Kd: ~66 nM
Acb2 [4]
  sequestering of cyclic dinucleotide by Acb2 (HPLC): sequester

## Nc1nc2c(ncn2[C@@H]2O[C@@H]3COP(=O)(O)O[C@H]4[C@@H](O)[C@H](n5cnc6c(=O)[nH]c(N)nc65)O[C@@H]4COP(=O)(O)O[C@H]3[C@H]2O)c(=O)[nH]1 [c-di-GMP]
Acb2 [4]
  sequestering of cyclic dinucleotide by Acb2 (HPLC): very weak sequestering effect

B1: Acb2 (anti-CBASS 2) from phage PaMx33 (natural protein, Pseudomonas aeruginosa phage PaMx33, UniProt A0A1C8HPQ3 1-93, looked up)
chain: MDNQHKKIKGYRDLSQEEIDMMNRVKELGSQFEKLIQDVSDHLRGQYNASLHNRDEITRIANAEPGRWLAIGKTDIQTGMMAIIRAIAQPDSF
Crystal structure
  stoichiometry N: 6

B2: long gp24: 94 a.a. version of PaMx41 gp24 (orf24 X37Q), named Acb2 hereafter (protein)
chain: MDNQHKKIKGYRDLSQEEIDMMNRVKELGSQFEKLIQDVSDHLRGQYNASLHNRDEITRIANAEPGRWLAIGKTDIQTGMMAIIRAIAQPDSF
modifications: left off: His6-SUMO, end not stated, cleaved
Pa011 CBASS immunity
  increase of PaMx41 WT phage titer: ≥ 4 orders of magnitude

B3: Acb2: phage anti-CBASS protein 2, purified from the naturally CBASS-resistant PaMx33 phage; hexameric cyclic dinucleotide sponge (protein)
chain: MDNQHKKIKGYRDLSQEEIDMMNRVKELGSQFEKLIQDVSDHLRGQYNASLHNRDEITRIANAEPGRWLAIGKTDIQTGMMAIIRAIAQPDSF
modifications: left off: His6-SUMO, end not stated, cleaved
CapV [6]
  effect on 3’,3’-cGAMP-activated CapV activity: abrogated
CapV [7]
  binding of Acb2 to purified CapV: did not bind
CdnA
  binding of Acb2 to purified CdnA: did not bind
Cap2
  binding of Acb2 to purified Cap2: did not bind
CdnA-Cap2 complex
  binding of Acb2 to the CdnA-Cap2 complex: did not bind
[8]
  effect on detectable 3’,3’-cGAMP levels: reduced
